Measurements gathered from unrelated publications.
Lines come from different studies, so protocols differ.
Target: Bone morphogenetic protein receptor type-1A (BMPR1A, Homo sapiens, UniProt P36894)

| Structure (SMILES) | effect on | method | tested at | remaining binding [%] |
| --- | --- | --- | --- | --- |
| CN(c1nccc(-c2cnn3ncccc23)n1)C1CC1 | binding |  | 1 µM | 78 |
| O=C(c1ccc(Nc2nccc(-c3cc4ccccc4s3)n2)cc1)N1CCC(N2CCCC2)CC1 | binding | competition with immobilised ligand | 1 µM | 75 |
| CN(C)c1nccc(-c2cnn3ncccc23)n1 | binding |  | 1 µM | 81 |
| C=CC(=O)N1CCC(C(=O)NCC(=O)N2CCN(c3nc(-c4cnc(N)nc4C(F)F)nc(N4CCOCC4)n3)CC2)CC1 | binding | competition with immobilised ligand | 1 µM | 80 |
| CN(c1ccnc(CNc2nc(Nc3ccc4c(c3)CC(=O)N4)ncc2C(F)(F)F)n1)S(C)(=O)=O | binding | competition with immobilised ligand | 1 µM | 89 |
| Nc1ncc2c(n1)-c1c([nH]c3ccc(C#CC4CC4)cc13)CCCC2 | binding | competition with immobilised ligand | 1 µM | 95 |
| CN(C)c1ncnc(-c2ccc3nc(Nc4cc(CN5CCN(C(=O)CC(F)(F)F)CC5)ccn4)[nH]c3c2)c1Cl | cell-free assay | competition with immobilised ligand | 1 µM | 95 |
| N[C@H]1CCN(c2nccc(-c3cnn4ncccc34)n2)C1 | binding |  | 1 µM | 75 |
| FC(F)(F)c1ccc2c(c1)nc(-c1cccnc1)n2C1CC1 | cell-free assay | competition with immobilised ligand | 1 µM | 93 |
| O=C(Nc1c[nH]nc1C(=O)NC1CCNCC1)c1cc(F)cc(F)c1 | binding | competition with immobilised ligand | 1 µM | 89 |
| Cc1cnn2ncc(-c3ccnc(N(C)C)n3)c2c1 | binding |  | 1 µM | 100 |
| O=C(NCCCN1CCOCC1)c1ccc(Nc2ncc(Cl)c(-c3ccc(Cl)s3)n2)cc1 | binding | competition with immobilised ligand | 1 µM | 86 |
| c1cncc(-c2cccc(Nc3nccc(NC4CCCCC4)n3)c2)c1 | binding | competition with immobilised ligand | 10 µM | 73 |
| Cc1nccc(COC(=O)N2C[C@@H]3[C@@H](CNC(=O)c4ccc5[nH]nnc5c4)[C@@H]3C2)n1 | binding | competition with immobilised ligand | 1 µM | 85 |
| CN(C)c1nccc(-c2cnc3ncccn23)n1 | binding |  | 1 µM | 100 |
| COc1cccc(CNC(=O)c2nc3scc(COCc4ccc(C(=O)O)cc4)c3c(=O)[nH]2)c1 | cell-free assay | competition with immobilised ligand | 1 µM | 100 |
| Cc1cnc(Nc2ccc(C(=O)N3CCC(N4CCCC4)CC3)cc2)nc1-c1cc2ccccc2s1 | binding | competition with immobilised ligand | 1 µM | 60 |
| c1ccc(N2CCN(Cc3nc4ccccc4[nH]3)CC2)nc1 | binding | competition with immobilised ligand | 1 µM | 86 |
| COc1ncc2cc3ccccc3nc2c1C#N | binding | competition with immobilised ligand | 5 µM | 94 |
| CNC(=O)[C@@H]1CC[C@@H](n2c(-c3ccc4cnccc4c3)nc3ccc(C(=O)NCc4cccc(C(N)=O)c4)cc32)C1 | binding | competition with immobilised ligand | 1 µM | 92 |
